For 14 compounds, IC50 results are on record in publication PMC12679438 (RSC Advances, 2025).

Like-named read-outs stand apart in the source and are kept apart here.

Assay [1] concerns HCT116. The experiment in a line: MTS cytotoxicity assay, 72 h, HCT116. In kind it is cell-based, human. The conditions noted are these: Homo sapiens, HCT-116, 72 h, read-out: IC50 HCT116. In a few lines:
(§1)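 Human lines were kept at 37 °C, 5% CO2 in recommended medium plus 10% FCS, penicillin–streptomycin, 2 mM glutamine, 1 mM bicarbonate, 1 mM pyruvate and 20 mM HEPES, and were mycoplasma-tested biweekly. Cells were exposed to test compound for 72 h on a robotic screening platform, then read by MTS. DMSO-treated cells were the negative control. IC50 came from dose–response curves, mean of ≥6 replicates.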
(Formazan colour is commonly taken as a measure of viable cells.)

The subject of assay [2] is panel of human cell lines. The assay can be described thus: MTS cytotoxicity assay, statements over groups of cell lines of the panel. The conditions noted are these: Homo sapiens. The class given is cell-based. The method in brief: as §1
Assay [3] has as its system CCRF-CEM. The experiment in a line: MTS cytotoxicity assay, 72 h, CCRF-CEM. The class given is cell-based, human. The conditions noted are these: Homo sapiens, CCRF-CEM, read-out: IC50 CCRF-CEM. The method in brief:
as §1

For assay [4], the system named is A549. The assay can be described thus: MTS cytotoxicity assay, 72 h, A549. In kind it is cell-based, human. The conditions noted are these: Homo sapiens, A549, 72 h, read-out: IC50 A549. In a few lines:
as §1

Assay [5] relates to RAMOS. The experiment in a line: MTS cytotoxicity assay, 72 h, RAMOS. In kind it is cell-based, human. The settings on record: Homo sapiens, Ramos, read-out: IC50 RAMOS. In a few lines: as §1
Assay [6] deals with K562. The experiment in a line: MTS cytotoxicity assay, 72 h, K562. The conditions noted are these: Homo sapiens, K562, 72 h, read-out: IC50 K562. The class given is cell-based, human. In a few lines:
as §1

The test system of assay [7] is Jurkat. The experiment in a line: MTS cytotoxicity assay, 72 h, Jurkat. In kind it is cell-based, human. The settings on record: Homo sapiens, Jurkat, read-out: IC50 Jurkat. The method in brief:
as §1

The subject of assay [8] is HCT116-p53. The experiment in a line: MTS cytotoxicity assay, 72 h, HCT116-p53. In kind it is cell-based, human. The conditions noted are these: Homo sapiens, read-out: IC50 HCT116-p53. The method in brief: as §1
In assay [9] the test system is BJ. The assay can be described thus: MTS cytotoxicity assay, 72 h, BJ fibroblasts. In kind it is cell-based, human. The conditions noted are these: Homo sapiens, BJ, read-out: IC50 BJ. The method in brief:
as §1

Assay [10] deals with U2OS. The assay can be described thus: MTS cytotoxicity assay, 72 h, U2OS. The settings on record: Homo sapiens, U2OS, read-out: IC50 U2OS. The class given is cell-based, human. In a few lines: as §1
Assay [11] concerns MRC-5. The experiment in a line: MTS cytotoxicity assay, 72 h, MRC-5 fibroblasts. The class given is cell-based, human. The conditions noted are these: Homo sapiens, MRC5, 72 h, read-out: IC50 MRC-5. The method in brief: as §1
Setting [12] is: 72 h, read-out: IC50 across all tested cell lines.
The mark [13] stands for this setting: read-out: IC50 across multiple cancer lines.

As to `O=C(Nc1ccccc1)C1CN(c2cc(-c3ccncc3)n[nH]c2=O)C1` [Compound 7, 1-(3-oxo-6-(pyridin-4-yl)-2,3-dihydropyridazin-4-yl)-N-phenylazetidine-3-carboxamide], the IC50 in assay [1], in assay [2] (setting [12]), in assay [3], in [4], in [5] and in assay [6] was more than 50 µM each time. In addition, the IC50 in assay [7], in assay [8], in assay [9], in [10] and in assay [11] was more than 50 µM in each case.
In the case of `O=C(Nc1ccccc1)C1CN(c2cc(-c3ccccc3)n[nH]c2=O)C1` [Compound 8, 1-(3-oxo-6-phenyl-2,3-dihydropyridazin-4-yl)-N-phenylazetidine-3-carboxamide], the concentration for half-maximal inhibition (IC50) in [1], in assay [2] (setting [12]), in assay [3], in assay [4], in [5] and in assay [6] was more than 50 µM each time. Also, the IC50 in assay [7], in assay [8], in assay [9], in assay [10] and in [11] was more than 50 µM in each case.
For the compound `COc1ccc(-c2cc(N3CC(C(=O)Nc4ccccc4)C3)c(=O)[nH]n2)cc1` [Compound 10, 1-(6-(4-methoxyphenyl)-3-oxo-2,3-dihydropyridazin-4-yl)-N-phenylazetidine-3-carboxamide], the IC50 (in general, the point on the concentration scale where inhibition reaches its midpoint) in assay [1] is more than 50 µM; in [3], 20.8 µM; in [4], more than 50 µM; in [5] it was 11 µM; in assay [6], more than 50 µM; in assay [7], 40.3 µM. The concentration for half-maximal inhibition (IC50) in assay [8], in [9], in [10] and in assay [11] was more than 50 µM in each case.
Regarding `O=C(Nc1ccccc1)C1CN(c2cc(-c3ccc(Cl)cc3)n[nH]c2=O)C1` [Compound 11, 1-(6-(4-chlorophenyl)-3-oxo-2,3-dihydropyridazin-4-yl)-N-phenylazetidine-3-carboxamide], the half-maximal inhibitory concentration (IC50) in assay [1] is 38.9 µM; in assay [2] (setting [13]), 18 to 37 µM; in [3] it was 23 µM; in assay [4] it was 32 µM; in assay [5] it was 10.4 µM; in assay [6], more than 50 µM. Moreover, the concentration for half-maximal inhibition (IC50) in assay [7] was determined as 33.2 µM; in assay [8], 37.9 µM; in assay [9], 34 µM; in assay [10], 26.9 µM; in assay [11], 26 µM.
As to `O=C(Nc1ccccc1)C1CN(c2cc(-c3ccc(F)cc3F)n[nH]c2=O)C1` [Compound 12, 1-(6-(2,4-difluorophenyl)-3-oxo-2,3-dihydropyridazin-4-yl)-N-phenylazetidine-3-carboxamide], the IC50 is 37.1 µM in assay [1]; 18 to 37 µM in [2] (setting [13]); 18 µM in [3]; 36.3 µM in assay [4]; 16.8 µM in [5]; 31.8 µM in [6]. Further, the IC50 in assay [7] came to 33.9 µM; in assay [8], 32.8 µM; in assay [9], 28.9 µM; in [10], 16.2 µM; in [11], 16.6 µM.
As to `O=C(NCc1ccco1)C1CN(c2cc(-c3ccncc3)n[nH]c2=O)C1` [Compound 17, N-(furan-2-ylmethyl)-1-(3-oxo-6-(pyridin-4-yl)-2,3-dihydropyridazin-4-yl)azetidine-3-carboxamide], the concentration for half-maximal inhibition (IC50) in assay [1], in [2] (setting [12]), in assay [3], in [4], in assay [5] and in [6] was more than 50 µM in each case. The concentration for half-maximal inhibition (IC50) in assay [7], in assay [8], in assay [9], in assay [10] and in [11] was more than 50 µM each time.
As for `O=C(NCc1ccco1)C1CN(c2cc(-c3ccccc3)n[nH]c2=O)C1` [Compound 18, N-(furan-2-ylmethyl)-1-(3-oxo-6-phenyl-2,3-dihydropyridazin-4-yl)azetidine-3-carboxamide], the IC50 in [1] was more than 50 µM; in assay [3], 30.2 µM; in assay [4] it was more than 50 µM; in assay [5] it was 41.2 µM; in assay [6], 30.4 µM; in assay [7] it was 19.2 µM. The concentration for half-maximal inhibition (IC50) in [8], in assay [9], in assay [10] and in assay [11] was more than 50 µM in each case.
As to `O=C(NCc1ccco1)C1CN(c2cc(-c3cccc(F)c3)n[nH]c2=O)C1` [Compound 19, 1-(6-(3-fluorophenyl)-3-oxo-2,3-dihydropyridazin-4-yl)-N-(furan-2-ylmethyl)azetidine-3-carboxamide], the 50% inhibitory concentration (IC50) is more than 50 µM in assay [1]; more than 50 µM in assay [3]; more than 50 µM in assay [4]; 16.3 µM in assay [5]; more than 50 µM in [6]; 25.1 µM in [7]. Also, the concentration for half-maximal inhibition (IC50) in assay [8], in assay [9], in [10] and in assay [11] was more than 50 µM each time.
On to `COc1ccc(-c2cc(N3CC(C(=O)NCc4ccco4)C3)c(=O)[nH]n2)cc1` [Compound 20, N-(furan-2-ylmethyl)-1-(6-(4-methoxyphenyl)-3-oxo-2,3-dihydropyridazin-4-yl)azetidine-3-carboxamide], for which the IC50 in assay [1] is more than 50 µM; in assay [3], more than 50 µM; in [4], more than 50 µM; in assay [5], 19.7 µM; in [6], 38.7 µM; in assay [7] it was 24.3 µM. In addition, the IC50 in assay [8], in [9], in assay [10] and in assay [11] was more than 50 µM each time.
In the case of `O=C(NCc1ccco1)C1CN(c2cc(-c3ccc(Cl)cc3)n[nH]c2=O)C1` [Compound 21, 1-(6-(4-chlorophenyl)-3-oxo-2,3-dihydropyridazin-4-yl)-N-(furan-2-ylmethyl)azetidine-3-carboxamide], the IC50 in assay [1] was more than 50 µM; in [3] it was more than 50 µM; in assay [4] it was more than 50 µM; in assay [5], 37.5 µM; in [6], more than 50 µM; in [7] it was 30.5 µM. The 50% inhibitory concentration (IC50) in assay [8], in assay [9], in assay [10] and in [11] was more than 50 µM in each case.
`COC(=O)c1cncc(-c2cc(N3CC(C(=O)NCc4ccco4)C3)c(=O)[nH]n2)c1` [Compound 23, methyl 5-(5-(3-((furan-2-ylmethyl)carbamoyl)azetidin-1-yl)-6-oxo-1,6-dihydropyridazin-3-yl)nicotinate]: the IC50 in assay [1] was determined as 8.83 µM; in assay [3] it was 5.12 µM; in assay [4], 42.1 µM; in assay [5], 5.53 µM; in [6], 7.4 µM; in [7], 5.15 µM. Further, the IC50 in assay [8] was 12.7 µM; in assay [9], more than 50 µM; in assay [10] it was 16.9 µM; in assay [11], more than 50 µM.
Take `O=C(C1CN(c2cc(-c3ccncc3)n[nH]c2=O)C1)N1CCN(c2ccccc2)CC1` [Compound 28, 4-(3-(4-phenylpiperazine-1-carbonyl)azetidin-1-yl)-6-(pyridin-4-yl)pyridazin-3(2H)-one]: the IC50 in [1], in [3], in assay [4], in [5], in [6] and in assay [7] was more than 50 µM each time. Further, the 50% inhibitory concentration (IC50) in assay [8], in assay [9], in [10] and in [11] was more than 50 µM in each case.
Regarding `O=C(C1CN(c2cc(-c3ccccc3)n[nH]c2=O)C1)N1CCN(c2ccccc2)CC1` [Compound 29, 6-phenyl-4-(3-(4-phenylpiperazine-1-carbonyl)azetidin-1-yl)pyridazin-3(2H)-one], the IC50 in [1], in assay [3], in assay [4], in assay [5], in assay [6] and in assay [7] was more than 50 µM throughout. Besides, the IC50 in assay [8], in assay [9], in [10] and in [11] was more than 50 µM each time.
For the compound `O=C(c1ccncc1)C1CN(c2cc(-c3ccncc3)n[nH]c2=O)C1` [Compound 46, 4-(3-isonicotinoylazetidin-1-yl)-6-(pyridin-4-yl)pyridazin-3(2H)-one], the IC50 is more than 50 µM in assay [1]; 29 µM in assay [3]; more than 50 µM in assay [4]; more than 50 µM in assay [5]; more than 50 µM in assay [6]; 35.9 µM in assay [7]. The IC50 in assay [8], in [9], in assay [10] and in [11] was more than 50 µM each time.
